Results published in ChEMBL document CHEMBL3112537, “A novel series of 6-substituted 3-(pyrrolidin-1-ylmethyl)chromen-2-ones as selective monoamine oxidase (MAO) A inhibitors” (Eur J Med Chem, 2014).

What was measured:
[1] = molecular target: T1, Amine oxidase [flavin-containing] B (Homo sapiens, UniProt P27338); assay: Inhibition of human recombinant MAO-B assessed as kynuramine oxidation to 4-hydroxyquinoline after 40 mins by LC-MS/MS analysis
T1 sequence (P27338 whole entry): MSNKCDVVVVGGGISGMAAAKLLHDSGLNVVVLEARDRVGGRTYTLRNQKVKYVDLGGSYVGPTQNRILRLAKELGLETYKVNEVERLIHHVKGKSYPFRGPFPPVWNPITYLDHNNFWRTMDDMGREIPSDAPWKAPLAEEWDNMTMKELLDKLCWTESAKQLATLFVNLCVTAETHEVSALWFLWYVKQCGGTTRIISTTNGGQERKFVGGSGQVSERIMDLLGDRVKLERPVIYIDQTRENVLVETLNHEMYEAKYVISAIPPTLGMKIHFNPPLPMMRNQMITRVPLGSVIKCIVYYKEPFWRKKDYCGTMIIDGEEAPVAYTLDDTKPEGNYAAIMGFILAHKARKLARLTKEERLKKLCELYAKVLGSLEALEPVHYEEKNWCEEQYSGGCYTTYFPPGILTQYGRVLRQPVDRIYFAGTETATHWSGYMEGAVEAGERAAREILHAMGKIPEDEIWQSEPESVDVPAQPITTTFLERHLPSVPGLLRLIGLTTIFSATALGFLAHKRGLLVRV
In short: (§1)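 Human MAO A and MAO B inhibition using kynuramine as a mixed substrate for both isoforms. IC50 is given as the mean ± SE of duplicate determinations.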

[2] = Metabolic stability in rat liver microsomes assessed as compound remaining at 5 uM after 60 mins by LC-MS/MS analysis; type: ADME; settings: read-out: Stability
In short: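 Incubation with rat liver microsomes, read as % of compound remaining after 60 min.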

[3] = molecular target: D(2) dopamine receptor (Homo sapiens, UniProt P14416); assay: Antagonist activity at dopamine D2 receptor (unknown origin) expressed in HEK cells co-expressing Gqi5 assessed as inhibition of dopamine-induced effect by FLIPR assay; type: cell-based, HEK293
[4] = system: Rattus norvegicus; assay: In vivo inhibition of MAO-A in Sprague-Dawley rat assessed as 5-hydroxyindoleacetic acid in brain striatum at 100 umol/kg, sc after 1 hr by HPLC/EC analysis relative to control; type: functional; set-up: scale not given: the % may be the effect or the level left
In short: (§2)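 Freely moving rats dosed subcutaneously and sacrificed 1 h later. Striatal DOPAC, 3-MT and 5-HIAA were measured post mortem and expressed as % of saline control (n = 4). Significance was by Student's t-test, P < 0.05.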

[5] = system: Rattus norvegicus; assay: In vivo inhibition of MAO-A in Sprague-Dawley rat assessed as 3,4-dihydroxyphenylacetic acid level in brain striatum at 100 umol/kg, sc after 1 hr by HPLC/EC analysis relative to control; type: functional; set-up: scale not given: the % may be the effect or the level left; in short: as §2
[6] = system: Rattus norvegicus; assay: In vivo inhibition of MAO-A in Sprague-Dawley rat assessed as 3-methoxytyramine level in brain striatum at 100 umol/kg, sc after 1 hr by HPLC/EC analysis relative to control; type: functional; set-up: scale not given: the % may be the effect or the level left; in short: as §2
[7] = molecular target: T2, Amine oxidase [flavin-containing] A (Homo sapiens, UniProt P21397); assay: Inhibition of human recombinant MAO-A assessed as kynuramine oxidation to 4-hydroxyquinoline after 40 mins by LC-MS/MS analysis; in short: as §1
T2 sequence (P21397 whole entry): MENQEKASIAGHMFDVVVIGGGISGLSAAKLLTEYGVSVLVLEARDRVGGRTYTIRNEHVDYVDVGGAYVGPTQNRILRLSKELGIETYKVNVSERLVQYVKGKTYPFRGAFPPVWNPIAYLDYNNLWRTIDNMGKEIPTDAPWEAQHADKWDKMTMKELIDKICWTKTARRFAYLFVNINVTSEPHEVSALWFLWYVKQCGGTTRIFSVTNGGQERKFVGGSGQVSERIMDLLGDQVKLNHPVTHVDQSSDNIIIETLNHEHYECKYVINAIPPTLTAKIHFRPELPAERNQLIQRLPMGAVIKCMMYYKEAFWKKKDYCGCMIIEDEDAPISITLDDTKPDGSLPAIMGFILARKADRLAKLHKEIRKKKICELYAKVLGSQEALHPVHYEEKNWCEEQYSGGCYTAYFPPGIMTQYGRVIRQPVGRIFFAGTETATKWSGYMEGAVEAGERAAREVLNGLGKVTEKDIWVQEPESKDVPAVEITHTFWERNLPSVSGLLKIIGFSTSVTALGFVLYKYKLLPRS

[8] = Aqueous solubility of the compound in saline solution; type: physicochemical
[9] = system: Rattus norvegicus; assay: In vivo inhibition of MAO-A in Sprague-Dawley rat assessed as 3-methoxytyramine level in brain striatum at 80 umol/kg, sc after 1 hr by HPLC/EC analysis relative to control; type: functional; set-up: scale not given: the % may be the effect or the level left; in short: as §2
[10] = system: Rattus norvegicus; assay: In vivo inhibition of MAO-A in Sprague-Dawley rat assessed as 5-hydroxyindoleacetic acid in brain striatum at 80 umol/kg, sc after 1 hr by HPLC/EC analysis relative to control; type: functional; set-up: scale not given: the % may be the effect or the level left; in short: as §2
[11] = system: Rattus norvegicus; assay: In vivo inhibition of MAO-A in Sprague-Dawley rat assessed as 3,4-dihydroxyphenylacetic acid level in brain striatum at 80 umol/kg, sc after 1 hr by HPLC/EC analysis relative to control; type: functional; set-up: scale not given: the % may be the effect or the level left; in short: as §2
[12] = species: Homo sapiens; assay: Selectivity index, ratio of IC50 for human recombinant MAO-B to IC50 for human recombinant MAO-A
In short: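 Selectivity index for MAO A = IC50(MAO B)/IC50(MAO A), with both human isoforms assayed against kynuramine substrate.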

[13] = molecular target: Sodium-dependent serotonin transporter (Homo sapiens) (UniProt P31645); assay: Displacement of [3H]-imipramine from human serotonin transporter at 1 uM relative to control
In short: (§3)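 Competition binding run by a contract lab, read as % inhibition of control specific binding at a single test concentration. Radioligand per target: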

[14] = molecular target: Sodium-dependent noradrenaline transporter (Homo sapiens) (UniProt P23975); assay: Displacement of [3H]-nisoxetin from human norepinephrine transporter at 1 uM relative to control; in short: as §3
[15] = molecular target: Adrenergic receptor alpha-2 (Rattus norvegicus) (UniProt P22086+P19328+P22909); assay: Displacement of [3H]-RX-821002 from rat alpha-2 adrenergic receptor at 1 uM relative to control; in short: as §3
[16] = molecular target: Sodium-dependent dopamine transporter (Homo sapiens) (UniProt Q01959); assay: Displacement of [3H]BTCP from human dopamine transporter at 1 uM relative to control; in short: as §3
[17] = molecular target: T3, 5-hydroxytryptamine receptor 1A (Homo sapiens) (UniProt P08908); assay: Displacement of [3H]8-OH-DPAT from human 5-HT1A receptor at 1 uM relative to control; in short: as §3
T3 sequence (whole entry): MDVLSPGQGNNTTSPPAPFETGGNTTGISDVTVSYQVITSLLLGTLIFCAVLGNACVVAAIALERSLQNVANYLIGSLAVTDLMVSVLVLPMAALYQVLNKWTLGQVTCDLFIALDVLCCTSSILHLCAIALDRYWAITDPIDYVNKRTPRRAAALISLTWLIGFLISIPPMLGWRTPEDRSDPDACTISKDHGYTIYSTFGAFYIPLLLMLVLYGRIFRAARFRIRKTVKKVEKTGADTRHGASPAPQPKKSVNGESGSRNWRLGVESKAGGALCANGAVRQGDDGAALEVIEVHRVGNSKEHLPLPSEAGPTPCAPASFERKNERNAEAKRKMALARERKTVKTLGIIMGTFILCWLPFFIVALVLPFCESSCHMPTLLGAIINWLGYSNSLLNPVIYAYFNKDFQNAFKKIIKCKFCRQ

[18] = molecular target: Adrenergic receptor alpha-1 (Rattus norvegicus) (UniProt P15823+P23944+P43140); assay: Displacement of [3H]-prazosin from rat alpha-1 adrenergic receptor at 1 uM relative to control; in short: as §3
[19] = molecular target: Histamine H1 receptor (Homo sapiens) (UniProt P35367); assay: Displacement of histamine from human histamine H1 receptor at 1 uM relative to control; in short: as §3
[20] = molecular target: 5-hydroxytryptamine receptor 2A (Homo sapiens) (UniProt P28223); assay: Displacement of [3H]-ketanserin from human 5-HT2A receptor at 1 uM relative to control; in short: as §3
5-hydroxytryptamine receptor 2A (Homo sapiens), sequence (P28223 whole entry): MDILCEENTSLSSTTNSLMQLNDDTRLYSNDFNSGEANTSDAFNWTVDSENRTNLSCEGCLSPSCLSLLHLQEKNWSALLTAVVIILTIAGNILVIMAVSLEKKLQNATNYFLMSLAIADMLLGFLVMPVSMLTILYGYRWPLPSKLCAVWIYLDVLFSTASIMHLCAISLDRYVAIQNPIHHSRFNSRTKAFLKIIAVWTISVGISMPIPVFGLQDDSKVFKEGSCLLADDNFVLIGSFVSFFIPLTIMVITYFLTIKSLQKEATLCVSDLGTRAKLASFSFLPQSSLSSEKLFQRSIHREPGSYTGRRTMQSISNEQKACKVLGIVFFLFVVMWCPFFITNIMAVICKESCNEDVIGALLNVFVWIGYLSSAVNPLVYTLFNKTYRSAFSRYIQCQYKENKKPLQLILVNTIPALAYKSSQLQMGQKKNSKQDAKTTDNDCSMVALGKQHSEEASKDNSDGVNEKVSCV

D(2) dopamine receptor, sequence (P14416 whole entry): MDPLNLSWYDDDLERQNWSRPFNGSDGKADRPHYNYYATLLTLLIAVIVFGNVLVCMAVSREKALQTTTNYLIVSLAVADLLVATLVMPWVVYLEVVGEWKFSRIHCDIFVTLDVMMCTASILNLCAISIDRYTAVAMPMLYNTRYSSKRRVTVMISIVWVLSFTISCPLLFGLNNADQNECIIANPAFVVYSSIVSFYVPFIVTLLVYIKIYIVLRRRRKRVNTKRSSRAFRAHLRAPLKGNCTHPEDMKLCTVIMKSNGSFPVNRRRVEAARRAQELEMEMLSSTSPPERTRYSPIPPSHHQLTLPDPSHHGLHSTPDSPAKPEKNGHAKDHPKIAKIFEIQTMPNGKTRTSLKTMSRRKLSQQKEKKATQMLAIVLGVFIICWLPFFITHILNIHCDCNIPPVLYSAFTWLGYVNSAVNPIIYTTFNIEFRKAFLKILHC
Histamine H1 receptor (Homo sapiens), sequence (P35367 whole entry): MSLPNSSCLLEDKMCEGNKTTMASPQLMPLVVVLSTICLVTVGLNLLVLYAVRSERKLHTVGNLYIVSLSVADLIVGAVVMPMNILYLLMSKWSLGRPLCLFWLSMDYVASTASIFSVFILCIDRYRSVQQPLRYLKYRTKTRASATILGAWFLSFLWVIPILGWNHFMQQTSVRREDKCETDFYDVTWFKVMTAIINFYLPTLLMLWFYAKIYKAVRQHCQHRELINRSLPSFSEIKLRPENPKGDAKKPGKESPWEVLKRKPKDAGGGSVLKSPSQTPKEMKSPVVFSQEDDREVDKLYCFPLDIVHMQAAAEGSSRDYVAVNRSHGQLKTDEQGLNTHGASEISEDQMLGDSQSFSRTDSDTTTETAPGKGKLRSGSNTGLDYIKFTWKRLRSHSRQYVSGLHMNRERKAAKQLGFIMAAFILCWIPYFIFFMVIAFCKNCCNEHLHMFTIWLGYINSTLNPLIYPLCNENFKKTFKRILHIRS
Sodium-dependent serotonin transporter (Homo sapiens), sequence (P31645 whole entry, looked up): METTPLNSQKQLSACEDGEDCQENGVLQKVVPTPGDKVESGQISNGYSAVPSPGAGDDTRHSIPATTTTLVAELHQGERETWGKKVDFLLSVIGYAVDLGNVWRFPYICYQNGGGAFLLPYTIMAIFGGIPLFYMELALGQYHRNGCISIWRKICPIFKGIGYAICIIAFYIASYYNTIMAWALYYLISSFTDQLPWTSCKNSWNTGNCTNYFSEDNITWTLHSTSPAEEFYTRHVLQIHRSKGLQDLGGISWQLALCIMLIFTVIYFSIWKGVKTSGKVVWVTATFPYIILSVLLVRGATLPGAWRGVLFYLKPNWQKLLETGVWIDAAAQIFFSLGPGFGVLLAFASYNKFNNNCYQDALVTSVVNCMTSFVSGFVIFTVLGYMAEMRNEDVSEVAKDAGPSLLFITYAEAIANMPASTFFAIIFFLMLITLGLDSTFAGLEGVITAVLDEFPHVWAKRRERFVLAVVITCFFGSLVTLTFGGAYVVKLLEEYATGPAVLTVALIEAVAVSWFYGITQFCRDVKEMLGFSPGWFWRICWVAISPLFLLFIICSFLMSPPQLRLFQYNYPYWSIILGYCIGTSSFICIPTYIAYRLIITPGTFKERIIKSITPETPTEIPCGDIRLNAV
Sodium-dependent noradrenaline transporter (Homo sapiens), sequence (P23975 whole entry): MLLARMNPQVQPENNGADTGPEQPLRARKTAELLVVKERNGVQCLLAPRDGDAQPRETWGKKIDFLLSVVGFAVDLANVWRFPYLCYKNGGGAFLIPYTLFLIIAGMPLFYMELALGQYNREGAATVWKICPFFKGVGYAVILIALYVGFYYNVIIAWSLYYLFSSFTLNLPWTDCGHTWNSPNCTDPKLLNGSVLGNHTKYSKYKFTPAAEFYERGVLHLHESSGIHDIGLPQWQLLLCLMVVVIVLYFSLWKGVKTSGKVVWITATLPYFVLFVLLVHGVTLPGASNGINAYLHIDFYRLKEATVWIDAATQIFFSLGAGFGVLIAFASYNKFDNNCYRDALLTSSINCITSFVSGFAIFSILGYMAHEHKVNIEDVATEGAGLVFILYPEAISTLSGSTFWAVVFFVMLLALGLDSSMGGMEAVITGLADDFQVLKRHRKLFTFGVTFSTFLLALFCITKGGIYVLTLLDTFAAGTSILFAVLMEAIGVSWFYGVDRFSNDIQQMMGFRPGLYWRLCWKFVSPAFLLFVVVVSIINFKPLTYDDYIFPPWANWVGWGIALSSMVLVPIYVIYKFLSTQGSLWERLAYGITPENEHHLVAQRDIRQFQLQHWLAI
Sodium-dependent dopamine transporter (Homo sapiens), sequence (Q01959 whole entry): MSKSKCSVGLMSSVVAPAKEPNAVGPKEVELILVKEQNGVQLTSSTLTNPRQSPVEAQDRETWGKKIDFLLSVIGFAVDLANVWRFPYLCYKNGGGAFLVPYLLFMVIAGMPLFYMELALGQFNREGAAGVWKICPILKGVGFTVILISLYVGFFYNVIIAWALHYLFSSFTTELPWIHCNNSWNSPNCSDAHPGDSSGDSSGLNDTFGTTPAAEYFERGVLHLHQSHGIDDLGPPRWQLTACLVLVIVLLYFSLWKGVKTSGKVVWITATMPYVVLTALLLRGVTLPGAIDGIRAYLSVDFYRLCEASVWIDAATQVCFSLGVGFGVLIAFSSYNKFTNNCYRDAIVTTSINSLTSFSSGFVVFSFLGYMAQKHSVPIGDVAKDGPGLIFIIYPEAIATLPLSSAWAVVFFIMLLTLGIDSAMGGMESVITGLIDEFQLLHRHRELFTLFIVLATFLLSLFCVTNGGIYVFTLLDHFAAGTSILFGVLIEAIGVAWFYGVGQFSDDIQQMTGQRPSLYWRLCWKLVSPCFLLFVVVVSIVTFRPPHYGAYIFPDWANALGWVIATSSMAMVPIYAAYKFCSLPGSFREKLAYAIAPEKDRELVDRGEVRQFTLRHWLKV

| SMILES | IC50 [1] | IC50 [3] | IC50 [7] | Ratio IC50 [12] | other results |
| --- | --- | --- | --- | --- | --- |
| CCCNCc1cc2ccccc2oc1=O [listing 1 of 2 here] | 62.3 µM | > 30 µM | 17.1 µM | – | remaining at 1 h, 5 µM [2]: 0%; Activity [4]: 116%; Activity [5]: 70%; Activity [6]: 89% |
| Br.O=c1oc2ccc(O)cc2cc1CN1CCCC1 | – | – | – | – | solubility [8]: > 5 mg/mL |
| O=c1oc2ccc(C(F)(F)F)cc2cc1CN1CCCC1 [listing 1 of 2 here] | > 100 µM | > 30 µM | 8.46 µM | – | Activity [4]: 104%; Activity [5]: 77%; Activity [6]: 88% |
| O=c1oc2ccc(O)cc2cc1CN1CCCC1 | > 100 µM | – | 1.46 µM | – | Activity [9]: 126%; Activity [10]: 86%; Activity [11]: 47% |
| O=c1oc2ccc(OC(F)(F)F)cc2cc1CN1CCCC1 | > 100 µM | > 26 µM | 4.24 µM | > 23.5 | remaining at 1 h, 5 µM [2]: 3% |
| CCCNCc1cc2ccccc2oc1=O.Cl | – | – | – | – | solubility [8]: > 5 mg/mL |
| CCCNCc1cc2ccccc2oc1=O [listing 2 of 2 here] | – | – | – | 3.6 | – |
| CCCOc1ccc2oc(=O)c(CN3CCCC3)cc2c1 | 22.3 µM | – | 2.16 µM | 10.3 | – |
| COc1ccc2oc(=O)c(CN3CCCC3)cc2c1 [listing 1 of 2 here] | > 100 µM | > 30 µM | 4.48 µM | – | Activity [4]: 90%; Activity [5]: 65%; Activity [6]: 129% |
| COc1ccc2oc(=O)c(CN3CCCC3)cc2c1 [listing 2 of 2 here] | – | – | – | > 22.3 | – |
| N[C@@H]1C[C@H]1c1ccccc1.N[C@H]1C[C@@H]1c1ccccc1 | – | – | – | 1 | – |
| CCCCOc1ccc2oc(=O)c(CNCC)cc2c1 | 7.34 µM | – | 1.95 µM | 3.7 | – |
| O=c1oc2ccc(C(F)(F)F)cc2cc1CN1CCCC1 [listing 2 of 2 here] | – | – | – | > 11.8 | inhibition [13]: -4%; inhibition [14]: 1%; inhibition [15]: 20%; inhibition [16]: 8%; inhibition [17]: 8%; inhibition [18]: 4%; inhibition [19]: 4%; inhibition [20]: 20% |
